Results as given in ChEMBL document CHEMBL5042553 (J Med Chem, 2022).
pIC50: −log10 of the molar value. Active and inactive are the calls of the source. The rule behind the calls is not given here.

Tests used:
[1] = target: T1, von Hippel-Lindau disease tumor suppressor/Histone deacetylase 3 (Homo sapiens, UniProt O15379+P40337); assay: Protac activity at VHL/HDAC3 in human HCT-116 cells assessed as induction of HDAC3 degradation at 10 uM incubated for 24 hrs by Western blot analysis; format: cell-based
Method in brief: (§1)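 HCT116 cells (37 °C, 5% CO₂) seeded for 24 h, then given DMSO or PROTAC (0.01–10 μM) in fresh medium for 2–48 h. Lysates made in Tris/NaCl/NP-40/Triton X-100 buffer with protease inhibitor; histones acid-extracted with 0.4 N H₂SO₄. 30 μg protein or 10 μL histone extract per lane run on 4–12% bis-Tris gels. Quantitative western blotting used IR-dye secondaries and band densitometry, referenced to DMSO; two independent biological replicates.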
Target sequence in this assay (O15379 whole entry, looked up): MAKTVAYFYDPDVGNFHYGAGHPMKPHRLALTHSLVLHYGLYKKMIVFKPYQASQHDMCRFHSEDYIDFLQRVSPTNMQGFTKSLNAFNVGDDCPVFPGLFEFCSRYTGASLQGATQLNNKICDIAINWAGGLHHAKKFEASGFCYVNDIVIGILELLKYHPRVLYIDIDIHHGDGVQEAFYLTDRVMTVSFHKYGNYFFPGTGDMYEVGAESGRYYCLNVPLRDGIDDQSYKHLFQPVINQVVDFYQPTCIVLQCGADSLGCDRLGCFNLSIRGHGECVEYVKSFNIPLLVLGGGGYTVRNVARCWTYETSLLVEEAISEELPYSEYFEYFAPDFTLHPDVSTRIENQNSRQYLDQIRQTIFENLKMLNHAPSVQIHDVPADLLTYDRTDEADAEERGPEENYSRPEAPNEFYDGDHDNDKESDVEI
Target sequence in this assay (P40337 whole entry, looked up): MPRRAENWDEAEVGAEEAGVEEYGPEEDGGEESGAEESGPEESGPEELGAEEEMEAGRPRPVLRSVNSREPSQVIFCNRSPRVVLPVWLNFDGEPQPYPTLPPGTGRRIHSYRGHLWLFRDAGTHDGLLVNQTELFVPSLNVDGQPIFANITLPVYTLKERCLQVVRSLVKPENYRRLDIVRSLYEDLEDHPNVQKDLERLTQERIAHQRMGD

[2] = target: T2, von Hippel-Lindau disease tumor suppressor/Histone deacetylase 2 (Homo sapiens) (UniProt Q92769+P40337); assay: Protac activity at VHL/HDAC2 in human HCT-116 cells assessed as induction of HDAC2 degradation at 1 to 10 uM incubated for 24 hrs by Western blot analysis; format: cell-based; conditions: dose 1-10 µM; method in brief: as §1
T2 sequence (P40337 whole entry, looked up): as above
T2 sequence (Q92769 whole entry, looked up): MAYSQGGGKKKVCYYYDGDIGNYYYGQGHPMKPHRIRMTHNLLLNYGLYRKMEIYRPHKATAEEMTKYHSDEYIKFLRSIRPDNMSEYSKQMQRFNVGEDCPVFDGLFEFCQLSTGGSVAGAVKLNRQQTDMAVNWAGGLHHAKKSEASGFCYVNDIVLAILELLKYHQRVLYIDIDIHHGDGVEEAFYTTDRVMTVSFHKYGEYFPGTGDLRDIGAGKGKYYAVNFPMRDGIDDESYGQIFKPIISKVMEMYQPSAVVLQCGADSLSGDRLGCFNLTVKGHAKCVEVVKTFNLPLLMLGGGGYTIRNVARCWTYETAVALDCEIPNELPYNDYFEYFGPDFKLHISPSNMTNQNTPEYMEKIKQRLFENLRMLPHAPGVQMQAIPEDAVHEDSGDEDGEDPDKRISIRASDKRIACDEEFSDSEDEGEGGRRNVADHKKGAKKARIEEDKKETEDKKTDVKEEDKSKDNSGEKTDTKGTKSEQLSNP

[3] = target: T3, von Hippel-Lindau disease tumor suppressor/Histone deacetylase 1 (Homo sapiens, UniProt Q13547+P40337); assay: Protac activity at VHL/HDAC1 in human HCT-116 cells assessed as induction of HDAC1 degradation at 1 to 10 uM incubated for 24 hrs by Western blot analysis; format: cell-based; conditions: dose 1-10 µM; method in brief: as §1
Target sequence in this assay (P40337 whole entry, looked up): as the sequence (P40337 whole entry, looked up) above
Target sequence in this assay (Q13547 whole entry, looked up): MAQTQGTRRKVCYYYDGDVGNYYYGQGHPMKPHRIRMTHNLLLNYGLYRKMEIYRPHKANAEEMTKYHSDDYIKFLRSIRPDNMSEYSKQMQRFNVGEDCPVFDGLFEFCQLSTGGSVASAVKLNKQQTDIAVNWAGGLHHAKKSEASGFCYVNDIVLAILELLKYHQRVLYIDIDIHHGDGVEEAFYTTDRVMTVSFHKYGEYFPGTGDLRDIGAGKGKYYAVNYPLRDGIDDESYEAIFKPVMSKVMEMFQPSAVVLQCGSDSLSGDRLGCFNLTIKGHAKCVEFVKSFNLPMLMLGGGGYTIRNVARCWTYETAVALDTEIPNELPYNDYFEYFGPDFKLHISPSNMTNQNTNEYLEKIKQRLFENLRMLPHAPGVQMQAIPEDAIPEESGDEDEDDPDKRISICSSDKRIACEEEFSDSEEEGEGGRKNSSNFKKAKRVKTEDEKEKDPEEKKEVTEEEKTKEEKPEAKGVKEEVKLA

[4] = Inhibition of HDAC2-CoREST-LSD1 (unknown origin) using Boc- (Ac)Lys-AMC as substrate preincubated for 1 hr followed by substrate addition and measured after 1 hr by fluorescent assay; parameters: species or system Homo sapiens
[5] = Inhibition of HDAC1-CoREST-LSD1 (unknown origin) using Boc- (Ac)Lys-AMC as substrate preincubated for 1 hr followed by substrate addition and measured after 1 hr by fluorescent assay; parameters: species or system Homo sapiens
[6] = target: T1, von Hippel-Lindau disease tumor suppressor/Histone deacetylase 3; assay: Protac activity at VHL/HDAC3 in human HCT-116 cells assessed as induction of HDAC3 degradation incubated for 24 hrs by Western blot analysis; format: cell-based
Target sequence in this assay (O15379 whole entry): as the sequence (O15379 whole entry, looked up) above
Target sequence in this assay (P40337 whole entry): as the sequence (P40337 whole entry, looked up) above

HCT-116 [7] = assay: Cytotoxicity against human HCT-116 cells assessed as reduction in cell viability measured after 48 hrs by cell-titer glo assay; format: functional, cell-based
[8] = Inhibition of HDAC3-SMRT (unknown origin) using Boc- (Ac)Lys-AMC as substrate preincubated for 1 hr followed by substrate addition and measured after 1 hr by fluorescent assay; parameters: species or system Homo sapiens
[9] = target: T3, von Hippel-Lindau disease tumor suppressor/Histone deacetylase 1; assay: Protac activity at VHL/HDAC1 in human HCT-116 cells assessed as induction of HDAC1 degradation incubated for 24 hrs by Western blot analysis; format: cell-based
Target sequence in this assay (Q13547 whole entry): as the sequence (Q13547 whole entry, looked up) above
Target sequence in this assay (P40337 whole entry): as the sequence (P40337 whole entry, looked up) above

[10] = target: T1, von Hippel-Lindau disease tumor suppressor/Histone deacetylase 3; assay: Protac activity at VHL/HDAC3 in human HCT-116 cells assessed as induction of HDAC3 degradation at 1 to 10 uM incubated for 24 hrs by Western blot analysis; format: cell-based; conditions: dose 1-10 µM; method in brief: as §1
Target sequence in this assay (O15379 whole entry, looked up): as the sequence (O15379 whole entry, looked up) above
Target sequence in this assay (P40337 whole entry, looked up): as the sequence (P40337 whole entry, looked up) above

[11] = target: T3, von Hippel-Lindau disease tumor suppressor/Histone deacetylase 1; assay: Protac activity at VHL/HDAC1 in human HCT-116 cells assessed as induction of HDAC1 degradation at 1 uM incubated for 24 hrs by Western blot analysis; format: cell-based; method in brief: as §1
Target sequence in this assay (P40337 whole entry, looked up): as above
Target sequence in this assay (Q13547 whole entry, looked up): as the sequence (Q13547 whole entry, looked up) above

[12] = target: T3, von Hippel-Lindau disease tumor suppressor/Histone deacetylase 1; assay: Protac activity at VHL/HDAC1 in human HCT-116 cells assessed as induction of HDAC1 degradation at 1 uM measured upto 48 hrs by Western blot analysis; format: cell-based; conditions: time hrs <=48; method in brief: as §1
Target sequence in this assay (P40337 whole entry, looked up): as the sequence (P40337 whole entry, looked up) above
Target sequence in this assay (Q13547 whole entry, looked up): as the sequence (Q13547 whole entry, looked up) above

[13] = target: T1, von Hippel-Lindau disease tumor suppressor/Histone deacetylase 3; assay: Protac activity at VHL/HDAC3 in human HCT-116 cells assessed as induction of HDAC3 degradation at 1 uM measured after 15 hrs by Western blot analysis; format: cell-based; method in brief: as §1
Target sequence in this assay (O15379 whole entry, looked up): as the sequence (O15379 whole entry, looked up) above
Target sequence in this assay (P40337 whole entry, looked up): as the sequence (P40337 whole entry, looked up) above

[14] = target: T1, von Hippel-Lindau disease tumor suppressor/Histone deacetylase 3; assay: Protac activity at VHL/HDAC3 in human HCT-116 cells assessed as induction of HDAC3 degradation at 10 uM measured upto 24 hrs by Western blot analysis; format: cell-based; conditions: time hrs <=24; method in brief: as §1
Target sequence in this assay (O15379 whole entry, looked up): as the sequence (O15379 whole entry, looked up) above
Target sequence in this assay (P40337 whole entry, looked up): as the sequence (P40337 whole entry, looked up) above

[15] = target: T2, von Hippel-Lindau disease tumor suppressor/Histone deacetylase 2 (Homo sapiens); assay: Protac activity at VHL/HDAC2 in human HCT-116 cells assessed as reduction in LSD1 level measured after 48 hrs by Western blot analysis; parameters: scale not given: the % may be the effect or the level left
[16] = target: T3, von Hippel-Lindau disease tumor suppressor/Histone deacetylase 1; assay: Protac activity at VHL/HDAC1 in human HCT-116 cells assessed as fold increase in H3K56ac at 10 uM measured after 8 hrs by Western blot analysis relative to control; format: cell-based; method in brief: as §1
Target sequence in this assay (P40337 whole entry, looked up): as above
Target sequence in this assay (Q13547 whole entry, looked up): as the sequence (Q13547 whole entry, looked up) above

[17] = target: T2, von Hippel-Lindau disease tumor suppressor/Histone deacetylase 2 (Homo sapiens); assay: Protac activity at VHL/HDAC2 in human HCT-116 cells assessed as fold increase in H3K56ac at 10 uM measured after 8 hrs by Western blot analysis relative to control; format: cell-based; method in brief: as §1
HCT-116 [18] = assay: Induction of apoptosis in HCT-116 cells assessed as accumulation of cells in Sub-G1 phase at 10 uM measured after 48 hrs by flow cytometry analysis; conditions: Homo sapiens
[19] = target: T1, von Hippel-Lindau disease tumor suppressor/Histone deacetylase 3; assay: Protac activity at VHL/HDAC3 in human HCT-116 cells assessed as induction of HDAC3 degradation at 1 uM measured after 4 hrs by Western blot analysis; format: cell-based; method in brief: as §1
Target sequence in this assay (O15379 whole entry, looked up): as the sequence (O15379 whole entry, looked up) above
Target sequence in this assay (P40337 whole entry, looked up): as the sequence (P40337 whole entry, looked up) above

[20] = target: T1, von Hippel-Lindau disease tumor suppressor/Histone deacetylase 3; assay: Protac activity at VHL/HDAC3 in human HCT-116 cells assessed as induction of HDAC3 degradation at 10 uM measured after 36 to 48 hrs by Western blot analysis; format: cell-based; conditions: time 36-48 hrs; method in brief: as §1
Target sequence in this assay (O15379 whole entry, looked up): as the sequence (O15379 whole entry, looked up) above
Target sequence in this assay (P40337 whole entry, looked up): as the sequence (P40337 whole entry, looked up) above

[21] = target: T2, von Hippel-Lindau disease tumor suppressor/Histone deacetylase 2 (Homo sapiens); assay: Protac activity at VHL/HDAC2 in human HCT-116 cells assessed as induction of HDAC2 degradation at 10 uM measured after 4 hrs by Western blot analysis; format: cell-based; method in brief: as §1
[22] = target: T3, von Hippel-Lindau disease tumor suppressor/Histone deacetylase 1; assay: Protac activity at VHL/HDAC1 in human HCT-116 cells assessed as reduction in LSD1 level measured after 48 hrs by Western blot analysis; parameters: scale not given: the % may be the effect or the level left
Target sequence in this assay (P40337 whole entry, looked up): as above
Target sequence in this assay (Q13547 whole entry, looked up): as the sequence (Q13547 whole entry, looked up) above

HCT-116 [23] = assay: Induction of apoptosis in human HCT-116 cells assessed as accumulation of cells in Sub-G1 phase at 10 uM measured after 24 hrs by flow cytometry analysis
[24] = target: T3, von Hippel-Lindau disease tumor suppressor/Histone deacetylase 1; assay: Protac activity at VHL/HDAC1 in human HCT-116 cells assessed as induction of HDAC1 degradation at 10 uM measured after 4 hrs by Western blot analysis; format: cell-based; method in brief: as §1
Target sequence in this assay (P40337 whole entry, looked up): as the sequence (P40337 whole entry, looked up) above
Target sequence in this assay (Q13547 whole entry, looked up): as the sequence (Q13547 whole entry, looked up) above

[25] = target: T2, von Hippel-Lindau disease tumor suppressor/Histone deacetylase 2 (Homo sapiens); assay: Protac activity at VHL/HDAC2 in human HCT-116 cells assessed as induction of HDAC2 degradation at 1 uM measured upto 48 hrs by Western blot analysis; format: cell-based; conditions: time hrs <=48; method in brief: as §1

| SMILES | Activity [2] | Activity [3] | Activity [10] | further results |
| --- | --- | --- | --- | --- |
| Cc1ncsc1-c1ccc(CNC(=O)[C@@H]2C[C@@H](O)CN2C(=O)C(NC(=O)COCCOCCOCC(=O)Nc2ccc(C(=O)Nc3ccc(F)cc3N)cc2)C(C)(C)C)cc1 (single isomer, unassigned) | – | – | – | Activity [1]: Active |
| Cc1ncsc1-c1ccc(CNC(=O)[C@@H]2C[C@@H](O)CN2C(=O)[C@@H](NC(=O)CCCCCCCC(=O)Nc2ccc(C(=O)Nc3cc(-c4cccs4)ccc3N)cc2)C(C)(C)C)cc1 | inactive | inactive | – | – |
| Cc1ncsc1-c1ccc(CNC(=O)[C@@H]2C[C@@H](O)CN2C(=O)[C@@H](NC(=O)CCCCCCCCCCC(=O)Nc2ccc(C(=O)Nc3ccccc3N)cc2)C(C)(C)C)cc1 | – | – | – | Activity [1]: Active |
| CC(=O)NC(C(=O)N1C[C@H](O)C[C@H]1C(=O)NCc1ccc(-c2scnc2C)cc1OCCCCCCCCCCCC(=O)Nc1ccc(C(=O)Nc2ccccc2N)cc1)C(C)(C)C (single isomer, unassigned) | – | – | – | pIC50 [4]: 5.46; pIC50 [5]: 5.82; DC50 [6]: 1.38 µM; Activity (HCT-116 [7]): inactive; pIC50 [8]: 5.42; DC50 [9]: 3.51 µM |
| Cc1ncsc1-c1ccc(CNC(=O)[C@@H]2C[C@@H](O)CN2C(=O)[C@@H](NC(=O)CCCN2CCN(CCCC(=O)Nc3ccc(C(=O)Nc4ccccc4N)cc3)CC2)C(C)(C)C)cc1 | inactive | inactive | inactive | – |
| Cc1ncsc1-c1ccc(CNC(=O)[C@@H]2CC(O)CN2C(=O)[C@@H](NC(=O)COCCOCCOCCOCC(=O)Nc2ccc(C(=O)Nc3ccccc3N)cc2)C(C)(C)C)cc1 (single isomer, unassigned) | inactive | inactive | inactive | – |
| Cc1ncsc1-c1ccc(CNC(=O)[C@@H]2C[C@@H](O)CN2C(=O)[C@@H](NC(=O)COCCOCCOCC(=O)Nc2ccc(C(=O)Nc3cc(-c4cccs4)ccc3N)cc2)C(C)(C)C)cc1 | inactive | inactive | – | – |
| Cc1ncsc1-c1ccc(CNC(=O)[C@@H]2C[C@@H](O)CN2C(=O)[C@@H](NC(=O)COCCCCCCOCC(=O)Nc2ccc(C(=O)Nc3ccccc3N)cc2)C(C)(C)C)cc1 | – | – | – | Activity [11]: inactive |
| Cc1ncsc1-c1ccc(CNC(=O)[C@@H]2C[C@@H](O)CN2C(=O)[C@@H](NC(=O)COCCCCCCCCCOCC(=O)Nc2ccc(C(=O)Nc3ccccc3N)cc2)C(C)(C)C)cc1 | – | – | – | Activity [12]: Active; Activity [13]: Active; Activity [14]: inactive; Activity [15]: 40%; fold change (FC) [16]: 2; fold change (FC) [17]: 2; Activity [11]: Active; Activity (HCT-116 [18]): Active; Activity [19]: Active; Activity [20]: 50%; Activity [21]: Active; Activity [22]: 40%; Activity (HCT-116 [23]): Active; Activity [24]: Active; Activity [25]: Active |
| Cc1ncsc1-c1ccc(CNC(=O)[C@@H]2C[C@@H](O)CN2C(=O)[C@@H](NC(=O)COCCOCC(=O)Nc2ccc(C(=O)Nc3ccccc3N)cc2)C(C)(C)C)cc1 | inactive | inactive | inactive | – |
| Cc1ncsc1-c1ccc(CNC(=O)[C@@H]2C[C@@H](O)CN2C(=O)[C@@H](NC(=O)COCCOCCOCC(=O)Nc2ccc(C(=O)Nc3ccccc3N)cc2)C(C)(C)C)cc1 | inactive | inactive | inactive | – |
| Cc1ncsc1-c1ccc(CNC(=O)[C@@H]2C[C@@H](O)CN2C(=O)[C@@H](NC(=O)COCCCCCCCCCOCC(=O)Nc2ccc(C(=O)Nc3ccc(F)cc3N)cc2)C(C)(C)C)cc1 | – | – | – | Activity [11]: Active |
| Cc1ncsc1-c1ccc(CNC(=O)[C@@H]2C[C@@H](O)CN2C(=O)C(NC(=O)CCCCCCCCCCC(=O)Nc2ccc(C(=O)Nc3ccc(F)cc3N)cc2)C(C)(C)C)cc1 (single isomer, unassigned) | – | – | Active | – |
| Cc1ncsc1-c1ccc(CNC(=O)[C@@H]2C[C@@H](O)CN2C(=O)[C@@H](NC(=O)CCCCCCCCCCC(=O)Nc2ccc(C(=O)Nc3cc(-c4cccs4)ccc3N)cc2)C(C)(C)C)cc1 | inactive | inactive | – | – |

Continued, in another order:

| Activity [2] | Activity [3] | Activity [10] | SMILES | further results |
| --- | --- | --- | --- | --- |
| Active | Active | inactive | Cc1ncsc1-c1ccc(CNC(=O)[C@@H]2C[C@@H](O)CN2C(=O)[C@@H](NC(=O)CCCCCCCCCC(=O)Nc2ccc(C(=O)Nc3ccccc3N)cc2)C(C)(C)C)cc1 | – |
| – | Active | – | CC(=O)NC(C(=O)N1C[C@H](O)C[C@H]1C(=O)NCc1ccc(-c2scnc2C)cc1OCCCCNC(=O)CCCCCCCC(=O)Nc1ccc(C(=O)Nc2ccccc2N)cc1)C(C)(C)C (single isomer, unassigned) | – |
| Active | Active | inactive | Cc1ncsc1-c1ccc(CNC(=O)[C@@H]2C[C@@H](O)CN2C(=O)[C@@H](NC(=O)CCCCCCCC(=O)Nc2ccc(C(=O)Nc3ccccc3N)cc2)C(C)(C)C)cc1 | – |
| Active | Active | – | Cc1ncsc1-c1ccc(CNC(=O)[C@@H]2C[C@@H](O)CN2C(=O)[C@@H](NC(=O)CCCCCCCCCCCCC(=O)Nc2ccc(C(=O)Nc3ccccc3N)cc2)C(C)(C)C)cc1 | – |
| – | Active | – | CC(=O)NC(C(=O)N1C[C@H](O)C[C@H]1C(=O)NCc1ccc(-c2scnc2C)cc1OCCCCNC(=O)CCCCC(=O)Nc1ccc(C(=O)Nc2ccccc2N)cc1)C(C)(C)C (single isomer, unassigned) | – |
| Active | Active | inactive | Cc1ncsc1-c1ccc(CNC(=O)[C@@H]2C[C@@H](O)CN2C(=O)[C@@H](NC(=O)CCCCCCCCC(=O)Nc2ccc(C(=O)Nc3ccccc3N)cc2)C(C)(C)C)cc1 | – |
